Laboratory results reported in ChEMBL document CHEMBL1124414, “2(1H)-quinolinones with cardiac stimulant activity. 2. Synthesis and biological activities of 6-(N-linked, five-membered heteroaryl) derivatives” (1989).

What was measured:
Canis familiaris [1] = assay: Compound was examined for effects on cardiac contractility to decrease in QA interval after oral administration of 0.25 mg/Kg to conscious dogs for 3h; format: functional, Canis lupus familiaris, Heart
Procedure, shortened: (§1)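 Conscious dogs dosed orally by gavage with a solution of test substance. QA interval recorded every 0.16 h from 0.5 h predose to up to 4 h postdose. Each time-point value is the mean of six consecutive sets, each set the mean over an 8-s period. Result is the change from mean predose control QA interval, read at 1 h and 3 h. Saline-dosed controls n = 8.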

Canis familiaris [2] = assay: Compound was tested for cardiotonic activity after intravenous administration of 12.5 ug/Kg to anesthetized dogs; format: functional, Canis lupus familiaris
Procedure, shortened: (§2)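 Anesthetized dogs with left ventricular pressure recorded by Millar catheter via the carotid artery. The signal is differentiated to give dP/dt max as the contractility index. Equilibration 0.75 h after surgery. Drug given iv in 0.9% saline 0.5 h after a standard inotrope (50 μg/kg). Doses repeated once control levels returned, at least 0.5 h apart. Result is % increase in dP/dt max after a single dose.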

Canis familiaris [3] = assay: Compound was examined for effects on cardiac contractility after oral administration of 0.25 mg/Kg to conscious dogs for 1 hr; format: functional, Canis lupus familiaris, Heart; procedure, shortened: as §1
Canis familiaris [4] = assay: Relative inotropic potency compared with 4-[4-[2-(1,1-dioxo-2-isothiazolidinyl)ethyl]-1-piperidinyl]-6,7-dimethoxyquinazoline at 50 ug/kg after administration at 12.5 ug/kg intravenously to anesthetized dogs; format: functional, Canis lupus familiaris
Procedure, shortened: (§3)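 Anesthetized dogs instrumented for dP/dt max from left ventricular pressure by carotid catheter. Drug given iv in 0.9% saline. The standard quinazoline inotrope (50 μg/kg iv) was tested in the same dog. Relative potency = (% increase in dP/dt max to drug ÷ % increase to standard) × (standard dose ÷ drug dose).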

Canis familiaris [5] = assay: Compound was tested for cardiotonic activity after intravenous administration of 50 ug/Kg to anesthetized dogs; format: functional, Canis lupus familiaris; procedure, shortened: as §2
Canis familiaris [6] = assay: Relative inotropic potency compared with 4-[4-[2-(1,1-dioxo-2-isothiazolidinyl)ethyl]-1-piperidinyl]-6,7-dimethoxyquinazoline at 50 ug/kg after administration at 25 ug/kg intravenously to anesthetized dogs; format: functional, Canis lupus familiaris; procedure, shortened: as §3
Canis familiaris [7] = assay: Compound was tested for cardiotonic activity after intravenous administration of 25 ug/Kg to anesthetized dogs; format: functional, Canis lupus familiaris; procedure, shortened: as §2
Canis familiaris [8] = assay: Relative inotropic potency compared with 4-[4-[2-(1,1-dioxo-2-isothiazolidinyl)ethyl]-1-piperidinyl]-6,7-dimethoxyquinazoline at 50 ug/kg after iv administration of 25 ug/kg to anesthetized dogs; format: functional, Canis lupus familiaris; procedure, shortened: as §3
Canis familiaris [9] = assay: Relative inotropic potency compared with 4-[4-[2-(1,1-dioxo-2-isothiazolidinyl)ethyl]-1-piperidinyl]-6,7-dimethoxyquinazoline at 50 ug/kg after administration at 10 ug/kg intravenously to anesthetized dogs; format: functional, Canis lupus familiaris; procedure, shortened: as §3
Canis familiaris [10] = assay: Compound was tested for cardiotonic activity after intravenous administration of 10 ug/Kg to anesthetized dogs; format: functional, Canis lupus familiaris; procedure, shortened: as §2
Canis familiaris [11] = assay: Compound was examined for effects on cardiac contractility to decrease in QA interval after oral administration of 0.0625 mg/Kg to conscious dogs for 3h; format: functional, Canis lupus familiaris, Heart; procedure, shortened: as §1
Canis familiaris [12] = assay: Relative inotropic potency compared with 4-[4-[2-(1,1-dioxo-2-isothiazolidinyl)ethyl]-1-piperidinyl]-6,7-dimethoxyquinazoline at 50 ug/kg after administration at 6.5 ug/kg intravenously to anesthetized dogs; format: functional, Canis lupus familiaris; conditions: in the assay text read “6.25 ug/kg” for “6.5 ug/kg”; procedure, shortened: as §3
Canis familiaris [13] = assay: Compound was examined for effects on cardiac contractility after oral administration of 0.0625 mg/Kg to conscious dogs for 1 hr; format: functional, Canis lupus familiaris, Heart; procedure, shortened: as §1
Canis familiaris [14] = assay: Compound was tested for cardiotonic activity after intravenous administration of 6.25 ug/Kg to anesthetized dogs; format: functional, Canis lupus familiaris; procedure, shortened: as §2
Canis familiaris [15] = assay: Compound was examined for effects on cardiac contractility to decrease in QA interval after oral administration of 0.125 mg/Kg to conscious dogs for 3h; format: functional, Canis lupus familiaris, Heart; procedure, shortened: as §1
Canis familiaris [16] = assay: Compound was examined for effects on cardiac contractility after oral administration of 0.125 mg/Kg to conscious dogs for 1 hr; format: functional, Canis lupus familiaris, Heart; procedure, shortened: as §1
Canis familiaris [17] = assay: Relative inotropic potency compared with 4-[4-[2-(1,1-dioxo-2-isothiazolidinyl)ethyl]-1-piperidinyl]-6,7-dimethoxyquinazoline at 50 ug/kg after administration at 50 ug/kg intravenously to anesthetized dogs; format: functional, Canis lupus familiaris; procedure, shortened: as §3
Canis familiaris [18] = assay: Compound was examined for effects on cardiac contractility after oral administration of 0.5 mg/Kg to conscious dogs for 1 hr; format: functional, Canis lupus familiaris, Heart; procedure, shortened: as §1
Canis familiaris [19] = assay: Compound was examined for effects on cardiac contractility to decrease in QA interval after oral administration of 0.5 mg/Kg to conscious dogs for 3h; format: functional, Canis lupus familiaris, Heart; procedure, shortened: as §1
Canis familiaris [20] = assay: Relative inotropic potency compared with 4-[4-[2-(1,1-dioxo-2-isothiazolidinyl)ethyl]-1-piperidinyl]-6,7-dimethoxyquinazoline at 50 ug/kg after administration at 250 ug/kg intravenously to anesthetized dogs; format: functional, Canis lupus familiaris; procedure, shortened: as §3
Canis familiaris [21] = assay: Compound was tested for cardiotonic activity after intravenous administration of 250 ug/Kg to anesthetized dogs; format: functional, Canis lupus familiaris; procedure, shortened: as §2
Canis familiaris [22] = assay: Relative inotropic potency compared with 4-[4-[2-(1,1-dioxo-2-isothiazolidinyl)ethyl]-1-piperidinyl]-6,7-dimethoxyquinazoline at 50 ug/kg after administration of 50 ug/kg intravenously to anesthetized dogs; format: functional, Canis lupus familiaris; procedure, shortened: as §3
Canis familiaris [23] = assay: Compound was examined for effects on cardiac contractility after oral administration of 1 mg/Kg to conscious dogs for 1 hr; format: functional, Canis lupus familiaris, Heart; procedure, shortened: as §1
Canis familiaris [24] = assay: Compound was examined for effects on cardiac contractility to decrease in QA interval after oral administration of 1 mg/Kg to conscious dogs for 3h; format: functional, Canis lupus familiaris, Heart; procedure, shortened: as §1

## Cc1cn(-c2cc(C)c3[nH]c(=O)ccc3c2)c(C)n1 [NANTERINONE]
Canis familiaris [1]
  Decrease in QA interval: 17 ms
Canis familiaris [2]
  Increase in dP/dt max: 40%
Canis familiaris [3]
  Decrease in QA interval: 16 ms
Canis familiaris [4]
  Relative inotropic potency: 7.6

## Cc1cc(-n2cnnc2)cc2ccc(O)nc12
Canis familiaris [1]
  Decrease in QA interval: 17 ms
Canis familiaris [5]
  Increase in dP/dt max: 68%
Canis familiaris [3]
  Decrease in QA interval: 15 ms
Canis familiaris [6]; in the assay text read “administration at 50 ug/kg” for “administration at 25 ug/kg”
  Relative inotropic potency: 2.3

## Cc1cc(-n2ccnc2)cc2ccc(O)nc12
Canis familiaris [7]
  Increase in dP/dt max: 139%
Canis familiaris [8]
  Relative inotropic potency: 4.5
Canis familiaris [1]
  Decrease in QA interval: 15 ms
Canis familiaris [3]
  Decrease in QA interval: 20 ms

## Cc1cn(-c2cc(C)c3c(c2)C(C)CC(=O)N3)c(C)n1 (stereo unspecified)
Canis familiaris [9]
  Relative inotropic potency: 1.9
Canis familiaris [10]
  Increase in dP/dt max: 20%

## Cc1cn(-c2cc(C)c3nc(O)ccc3c2)cn1
Canis familiaris [11]
  Decrease in QA interval: 7 ms
Canis familiaris [12]
  Relative inotropic potency: 16.3
Canis familiaris [13]
  Decrease in QA interval: 12 ms
Canis familiaris [14]
  Increase in dP/dt max: 59%

## Cc1cc(-n2cncc2C)cc2ccc(O)nc12
Canis familiaris [2]
  Increase in dP/dt max: 55%
Canis familiaris [15]
  Decrease in QA interval: 11 ms
Canis familiaris [16]
  Decrease in QA interval: 14 ms
Canis familiaris [4]
  Relative inotropic potency: 4.9

## Cc1[nH]c(=O)c(C#N)cc1-c1ccncc1 [MILRINONE]
Canis familiaris [7]
  Increase in dP/dt max: 46%
Canis familiaris [1]
  Decrease in QA interval: 7 ms
Canis familiaris [3]
  Decrease in QA interval: 13 ms
Canis familiaris [6]
  Relative inotropic potency: 1.6

## Cc1cc(-n2cnc(C(F)(F)F)c2)cc2ccc(O)nc12
Canis familiaris [2]
  Increase in dP/dt max: 82%
Canis familiaris [15]
  Decrease in QA interval: 5 ms
Canis familiaris [16]
  Decrease in QA interval: 11 ms
Canis familiaris [4]
  Relative inotropic potency: 4.5

## Cc1cn(-c2cc(C)c3nc(O)cc(C)c3c2)c(C)n1
Canis familiaris [9]
  Relative inotropic potency: 1.2
Canis familiaris [10]
  Increase in dP/dt max: 10%

## Cc1cc(-n2ncnn2)cc2ccc(O)nc12
Canis familiaris [17]
  Relative inotropic potency: 1.1
Canis familiaris [5]
  Increase in dP/dt max: 24%

## Cc1cc(-n2cncn2)cc2ccc(O)nc12
Canis familiaris [7]
  Increase in dP/dt max: 67%
Canis familiaris [18]
  Decrease in QA interval: 21 ms
Canis familiaris [19]
  Decrease in QA interval: 21 ms
Canis familiaris [6]
  Relative inotropic potency: 3.6

## Cc1cn(-c2cc(C(F)(F)F)c3nc(O)ccc3c2)c(C)n1
Canis familiaris [20]
  Relative inotropic potency: 0.2
Canis familiaris [21]
  Increase in dP/dt max: 22%

## Cc1cc(-n2ccnc2C)cc2ccc(O)nc12
Canis familiaris [2]
  Increase in dP/dt max: 50%
Canis familiaris [15]
  Decrease in QA interval: 13 ms
Canis familiaris [16]
  Decrease in QA interval: 14 ms
Canis familiaris [4]
  Relative inotropic potency: 5.5

## Cc1cc(-n2cnnn2)cc2ccc(O)nc12
Canis familiaris [7]
  Increase in dP/dt max: 117%
Canis familiaris [1]
  Decrease in QA interval: 16 ms
Canis familiaris [3]
  Decrease in QA interval: 15 ms
Canis familiaris [6]
  Relative inotropic potency: 3.4

## Cc1cc(-n2cccn2)cc2ccc(O)nc12
Canis familiaris [22]
  Relative inotropic potency: 1.7
Canis familiaris [5]
  Increase in dP/dt max: 79%

## Cc1cn(-c2ccc3nc(O)ccc3c2)c(C)n1
Canis familiaris [20]
  Relative inotropic potency: 0.2
Canis familiaris [21]
  Increase in dP/dt max: 29%

## Cc1cn(-c2cc(C)c3c(c2)CCC(=O)N3)c(C)n1
Canis familiaris [17]
  Relative inotropic potency: 0.9
Canis familiaris [5]
  Increase in dP/dt max: 52%
Canis familiaris [23]
  Decrease in QA interval: 12 ms
Canis familiaris [24]
  Decrease in QA interval: 13 ms
